Tests used:
[1] = Selectivity index, ratio of CC50 for human TZM-bl cells to EC50 for wild type HIV1 NL4-3 infected in human TZM-bl cells; format: toxicity, cell-based; conditions: read-out: Ratio CC50/EC50
Procedure, shortened: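 Selectivity index is CC50/EC50, with both values from the TZM-bl assays: NL4-3 single-round luciferase infection and CytoTox-Glo viability, each over 1 day.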

[2] = test system: Human immunodeficiency virus 1; test: Antiviral activity against wild type HIV1 NL4-3 infected in human TZM-bl cells assessed as reduction in viral infection measured after 1 day by luciferase reporter gene assay based luminiscence assay; format: functional, organism-based; conditions: Human immunodeficiency virus 1, NL4-3, TZM-bl, 24 h
Procedure, shortened: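 TZM-bl cells got a single-round infection with 800 TCID50 of NL4-3 at various compound concentrations, top concentration 100 ng/mL. Luminescence was read 1 day post-infection. EC50 is the concentration giving a 50% decrease in luciferase RLU versus control wells, determined in at least triplicate.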

[3] = Cytotoxicity against human TZM-bl cells assessed as reduction in cell viability measured after 1 day by CytoTox-Glo assay; format: cell-based
Procedure, shortened: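 TZM-bl cells were cultured 1 day with various compound concentrations, in parallel with the antiviral assay, top concentration 100 ng/mL. Viable cells were measured by CytoTox-Glo. CC50 is the concentration causing a 50% reduction in cell viability.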

[4] = test system: Human immunodeficiency virus 1; test: Antiviral activity against HIV-1 harboring reverse transcriptase F227L/V106A mutant infected in human MT4 cells assessed as inhibition of virus induced cytopathic effect measured after 5 days by MTT assay; format: functional, organism-based; conditions: Human immunodeficiency virus 1, MT4, 120 h
Procedure, shortened: (§1)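 MT-4 cells, exponentially growing, resuspended at 6 × 10^5 cells/mL and infected with the mutant HIV-1 stock at 100–300 CCID50. Compounds were added as 5-fold serial dilutions, in triplicate wells, alongside mock-infected wells. After 5 days, viability was read by MTT reduction at 540 and 690 nm using the median OD of three wells. EC50 is the concentration giving 50% protection from viral cytopathogenicity.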

[5] = test system: Human immunodeficiency virus 1; test: Antiviral activity against HIV-1 harboring reverse transcriptase Y188L mutant infected in human MT4 cells assessed as inhibition of virus induced cytopathic effect measured after 5 days by MTT assay; format: functional, organism-based; conditions: Human immunodeficiency virus 1, MT4, 120 h; procedure, shortened: as §1
[6] = test system: Human immunodeficiency virus 1; test: Antiviral activity against wild type HIV-1 3B infected in human MT4 cells assessed as inhibition of virus-induced cytopathic effect measured after 5 days by MTT assay; format: functional, organism-based; conditions: Human immunodeficiency virus 1, 3B, MT4, 120 h
Procedure, shortened: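 MT-4 cells at 6 × 10^5 cells/mL were infected with virus stock at 100–300 CCID50 in the presence of serial 5-fold compound dilutions, in triplicate wells. Viability was read by MTT reduction 5 days after infection, with absorbance at 540 and 690 nm and the median OD of three wells used. EC50 is the concentration giving 50% protection from viral cytopathicity.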

[7] = Antiviral activity against HIV-2 ROD infected in human MT4 cells assessed as protection against virus-induced cytopathic effect measured after 5 days by MTT assay; conditions: Human immunodeficiency virus 2, ISOLATE ROD, MT4, 120 h
[8] = test system: Human immunodeficiency virus 1; test: Antiviral activity against HIV-1 harboring reverse transcriptase L100I mutant infected in human MT4 cells assessed as inhibition of virus induced cytopathic effect measured after 5 days by MTT assay; format: functional, organism-based; conditions: Human immunodeficiency virus 1, MT4, 120 h; procedure, shortened: as §1
[9] = test system: Human immunodeficiency virus 1; test: Antiviral activity against HIV-1 harboring reverse transcriptase Y181C mutant infected in human MT4 cells assessed as inhibition of virus induced cytopathic effect measured after 5 days by MTT assay; format: functional, organism-based; conditions: Human immunodeficiency virus 1, MT4, 120 h; procedure, shortened: as §1
[10] = Selectivity index, ratio of CC50 for human MT4 cells to EC50 for wild type HIV-1 3B infected in human MT4 cells; format: toxicity, cell-based; conditions: read-out: Ratio CC50/EC50
[11] = test system: Human immunodeficiency virus 1; test: Antiviral activity against HIV-1 harboring reverse transcriptase RES056 mutant infected in human MT4 cells assessed as inhibition of virus induced cytopathic effect measured after 5 days by MTT assay; format: functional, organism-based; conditions: Human immunodeficiency virus 1, MT4, 120 h; procedure, shortened: as §1
[12] = Cytotoxicity against human MT4 cells assessed as reduction in cell viability measured after 5 days by MTT assay; format: cell-based; conditions: time 5 day
Procedure, shortened: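 Mock-infected MT-4 cells (6 × 10^5 cells/mL) were run in parallel with the infected wells, under serial 5-fold compound dilutions in triplicate. MTT viability was read after 5 days and the median OD of three wells used. CC50 is the concentration that reduced OD540 of the mock-infected cells by 50%.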

[13] = test system: Human immunodeficiency virus 1; test: Antiviral activity against HIV-1 harboring reverse transcriptase E138K mutant infected in human MT4 cells assessed as inhibition of virus induced cytopathic effect measured after 5 days by MTT assay; format: functional, organism-based; conditions: Human immunodeficiency virus 1, MT4, 120 h; procedure, shortened: as §1
[14] = test system: Human immunodeficiency virus 1; test: Antiviral activity against HIV-1 harboring reverse transcriptase K103N mutant infected in human MT4 cells assessed as inhibition of virus induced cytopathic effect measured after 5 days by MTT assay; format: functional, organism-based; conditions: Human immunodeficiency virus 1, MT4, 120 h; procedure, shortened: as §1

| Compound | selectivity ratio [1] | EC50 [2] [nM] | CC50 at 24 h [3] [nM] | EC50 [4] [nM] | EC50 [5] [nM] | EC50 [6] [nM] | EC50 [7] [nM] | EC50 [8] [nM] | EC50 [9] [nM] | selectivity ratio [10] | EC50 [11] [nM] | CC50 at 120 h [12] [nM] | EC50 [13] [nM] | EC50 [14] [nM] |
| --- | --- | --- | --- | --- | --- | --- | --- | --- | --- | --- | --- | --- | --- | --- |
| Cc1cc(C#N)cc(C)c1Oc1nc(Nc2ccc(C#N)cc2)ncc1/C=C/C(=O)NC1CC1 | > 44 | 5.1 | > 221 | – | – | – | – | – | – | – | – | – | – | – |
| Cc1cc(C#N)cc(C)c1Oc1nc(Nc2ccc(C#N)cc2)ncc1/C=C/C(=O)NC1CCN(C(=O)C(F)(F)F)CC1 | > 1 | > 170 | > 170 | – | – | – | – | – | – | – | – | – | – | – |
| Cc1cc(C#N)cc(C)c1Oc1nc(Nc2ccc(C#N)cc2)ncc1/C=C/C(=O)NCCOCCO | > 42 | 4.81 | > 200 | 318 | 146 | 27.1 | > 61800 | 227 | 197 | 2280 | 1050 | 61800 | 47.1 | 50.3 |
| Cc1cc(C#N)cc(C)c1Oc1nc(Nc2ccc(C#N)cc2)ncc1/C=C/C(=O)NC1CCN(S(C)(=O)=O)C1 (configuration not stated) | > 12 | 14.7 | > 179 | – | – | – | – | – | – | – | – | – | – | – |
| Cc1cc(C#N)cc(C)c1Oc1nc(Nc2ccc(C#N)cc2)ncc1/C=C/C(=O)N1CCOCC1 | > 10 | 20 | > 208 | – | – | – | – | – | – | – | – | – | – | – |
| Cc1cc(C#N)cc(C)c1Oc1nc(Nc2ccc(C#N)cc2)ncc1/C=C/C(=O)NC1CCN(S(=O)(=O)C(F)(F)F)CC1 | > 1 | > 160 | > 160 | – | – | – | – | – | – | – | – | – | – | – |
| Cc1ccnc2c1NC(=O)c1cccnc1N2C1CC1 [NEVIRAPINE] | > 53 | 281 | > 15000 | 2730 | 3390 | – | – | 373 | 2320 | > 113 | 6750 | > 9500 | 72.8 | 1470 |
| Cc1cn([C@H]2C[C@H](N=[N+]=[N-])[C@@H](CO)O2)c(=O)[nH]c1=O [ZIDOVUDINE] | > 1000 | 7.5 | > 6300 | 4.7 | 9.9 | 18.3 | – | 7 | 8.7 | > 410 | 20.1 | > 7500 | 14.5 | 12.6 |
| Cc1cc(C#N)cc(C)c1Oc1nc(Nc2ccc(C#N)cc2)ncc1/C=C/C(=O)N1CCN(S(=O)(=O)C(F)(F)F)CC1 | > 1 | > 164 | > 164 | – | – | – | – | – | – | – | – | – | – | – |
| Cc1cc(C#N)cc(C)c1Oc1nc(Nc2ccc(C#N)cc2)ncc1/C=C/C(=O)NCCN1CCN(S(C)(=O)=O)CC1 | > 40 | 4.16 | > 166 | 251 | 101 | 6.1 | > 5860 | 78.6 | 48.6 | 955 | 808 | 5900 | 20.9 | 8.7 |
| Cc1cc(C#N)cc(C)c1Oc1nc(Nc2ccc(C#N)cc2)ncc1/C=C/C(=O)NCCc1c[nH]c2ccccc12 | > 2 | 81.3 | > 180 | – | – | – | – | – | – | – | – | – | – | – |
| Cc1cc(C#N)cc(C)c1Oc1nc(Nc2ccc(C#N)cc2)ncc1/C=C/C(=O)N1CCN(S(C)(=O)=O)CC1 | > 13 | 13.8 | > 179 | – | – | – | – | – | – | – | – | – | – | – |
